# Bioassay records from PubChem BioAssay.
# OX1R antag-1: OX1R (HCRTR1) antagonists, primary screen, fluorescence, CHO/OX1R cells, Fluo-8 calcium, orexin A; Orexin/Hypocretin receptor type 1 (Homo sapiens), O43613; Fluo-8 calcium fluorescence; inhibition, % at 5 µM; 330,000 compounds, 0.43% hits;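 active means inhibition above its plate's threshold, mean inhibition of all tested compounds on the plate plus 3 SD, cut at about 37% in these data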;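 further: 0% = orexin A challenge wells and 100% = SB-334867-A antagonist wells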
# Target sequence (O43613 whole entry, looked up): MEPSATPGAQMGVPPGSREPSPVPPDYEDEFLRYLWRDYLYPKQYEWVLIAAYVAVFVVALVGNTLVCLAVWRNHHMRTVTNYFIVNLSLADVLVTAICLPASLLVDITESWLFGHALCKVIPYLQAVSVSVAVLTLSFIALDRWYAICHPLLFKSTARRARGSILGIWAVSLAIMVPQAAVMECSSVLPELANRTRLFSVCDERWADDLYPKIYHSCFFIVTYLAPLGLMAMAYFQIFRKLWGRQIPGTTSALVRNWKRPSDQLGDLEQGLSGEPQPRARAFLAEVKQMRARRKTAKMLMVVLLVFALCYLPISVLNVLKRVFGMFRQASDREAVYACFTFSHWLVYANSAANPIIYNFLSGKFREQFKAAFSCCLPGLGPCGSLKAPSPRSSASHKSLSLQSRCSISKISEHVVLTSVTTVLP
# TRPML3 ag: human TRPML3 channel agonists, primary screen, cell-based, HEK293 TRPML3-YFP, Fluo-8 calcium fluorescence, 3 µM; AID 1448, 2008; 100% = the carbachol control signal; activation, % at 3 µM; 220,000 compounds, 0.29% hits; Mucolipin-3 (Homo sapiens), Q8TDD5;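 active means activation above its plate's cutoff, the mean activation of the plate's test wells plus 3 SD, cut at about 12% in these data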;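 further: 0% = DMSO only wells and 100% = carbachol wells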
#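 Material: HEK293 cells stably carrying human TRPML3-YFP; compound dosing: single dose, 3 µM final nominal compound, 0.3% DMSO final; incubation: 1-h 37 °C dye load, 5-s basal, 120-s post-compound reads; technique: Fluo-8 intracellular calcium fluorescence, excitation 470-495 nm, emission 515-575 nm; read-out basis: percent activation from peak-to-basal fluorescence ratio, scaled between DMSO and carbachol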
# TRPN1 ag: zebrafish TRPN1 channel agonists, primary screen, cell-based, HEK293, calcium fluorescence; HEK293 zebrafish TRPN1-YFP, Fluo-8 calcium fluorescence; 100% = response to 87 µM carbachol; 220,000 compounds, 0.18% hits; activation, % at 3 µM;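 active means activation above its plate's cutoff, the mean activation of test wells on that plate plus 3 SD, cut at about 19% in these data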;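 further: 0% = DMSO alone and 100% = 87 µM carbachol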
#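 System: zebrafish TRPN1-YFP in HEK293 cells / Dosing: 3 µM single point / Timing: dye loading 1 h at 37 °C, then 30 min room temperature / Signal: Fluo-8 calcium fluorescence, excitation 470-495 nm, emission 515-575 nm / Read-out basis: percent activation from peak over basal fluorescence ratio, control-normalized / Control set: high carbachol 87 µM, low DMSO alone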
# OX1R antag-2: antagonists of human orexin 1 receptor (OX1R); Orexin/Hypocretin receptor type 1 (Homo sapiens), O43613; OX1R-expressing cells, FRET antagonist read-out; inhibition, % at 6.6 µM; 330,000 compounds, 1.8% hits; in the data active means inhibition mostly above about 38%, no sharp cut-off; inactive means mostly below about 40%;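 further: 0% = agonist challenge alone and 100% = reference antagonist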
# CHO parental Ca: ATP-evoked calcium signal inhibitors, parental CHO, primary screen, counter-screen for OX1R antagonist project, cell-based, fluorescence, Fluo-8 calcium dye; inhibition, % at 5.6 µM; parental CHO-K1, ATP-induced calcium, Fluo-8 fluorescence; 330,000 compounds, 0.63% hits;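 active means inhibition above that plate's mean sample inhibition plus 3 SD, cut at about 26% in these data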;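 further: 0% = ATP-challenged DMSO wells and 100% = DMSO wells without ATP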
#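 Test system: untransfected parental CHO cell line. Compound: one dose, 5.6 µM nominal. Detection: intracellular calcium via Fluo-8 no-wash fluorescent dye. Measure: % inhibition. Benchmarks: ATP-challenged DMSO wells low, unchallenged DMSO wells high.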
# GPR7 antag: GPR7 receptor antagonists, primary screen, cell-based, fluorescence, single concentration; 290,000 compounds, 1.1% hits; Neuropeptides B/W receptor type 1 (Homo sapiens), P48145; inhibition, % at 4.4 µM; GPR7-expressing cells, fluorescence antagonist assay; in the data active means inhibition above about 16%, passing the limit was not always enough;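 further: cells stimulated with the agonist NPW; 0% = agonist with vehicle and 100% = vehicle without agonist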
# GPR7 antag conf: GPR7 receptor antagonists, confirmation, cell-based, fluorescence, single concentration | GPR7-expressing cells, calcium fluorescence antagonist mode | shares compounds with GPR7 antag | 2,400 compounds, 52% hits | inhibition, % at 4.4 µM; in the data active means inhibition above about 24%;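 further: stimulated with the GPR7 agonist NPW; 0% = agonist plus vehicle and 100% = vehicle alone without agonist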
# MCHR1 antagonist: MCHR1 antagonists in cells, counter-screen for GPR7 antagonist project, cell-based, fluorescence, human; shares compounds with GPR7 antag; MCHR1-expressing cells, fluorescence antagonist assay; inhibition, % at 4.4 µM; 2,400 compounds, 62% hits; in the data active means inhibition above about 22%;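 further: 0% = vehicle with agonist and 100% = vehicle without agonist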
# * marks the source's active call; other numbers are inactive results; / = no result given. Compounds with a hit are over-represented: about 3.2% of the library has one in this group of screens.
SMILES,OX1R antag-1,TRPML3 ag,TRPN1 ag,OX1R antag-2,CHO parental Ca,GPR7 antag,GPR7 antag conf,MCHR1 antagonist
CCOCCCNCc1cc(Br)ccc1OCc1ccccc1,-25,1,1,16,-16,38*,36*,42*
COc1cccc(NC(=S)NN=C2CCCCCC2)c1,/,0,2,/,/,12,/,/
COc1ccccc1N1CCN(C(=O)COc2ccc(C)cc2Br)CC1,-34,0,0,-1,5,0,/,/
COc1cccc(N(CC(=O)N2CCCC2)S(C)(=O)=O)c1,-6,/,/,13,-12,-18,/,/
CCC(=O)N1c2ccc(S(=O)(=O)N3CCN(c4ccc([N+](=O)[O-])cc4)CC3)cc2CC1C (stereo unspecified),20,/,/,24,27,36*,33*,44*
CNc1ccccc1C(C)(C)c1cc(-c2cc(C)cc(C)c2)no1,-35,0,-1,10,-8,-13,/,/
CC(=O)/C(N=Nc1c(C)n(C)n(-c2ccccc2)c1=O)=C(\C)O,-4,0,-2,35,-8,28*,0,-4
COc1ccc(NC(=O)c2ccccc2NS(=O)(=O)c2ccc(CNC(C)=O)cc2)c(OC)c1,-20,/,/,14,-20,-10,/,/
O=C(c1cc2sccc2n1Cc1ccc(F)cc1)N1CCN(c2nc3ccccc3s2)CC1,26,0,2,38,37*,32*,28*,38*
Cc1cc(C)cc(OC(=O)C23CCC(C)(C(=O)O2)C3(C)C)c1 (stereo unspecified),-18,4,0,3,-10,-18,/,/
Clc1cccc(CN2CCN(c3nc4nonc4nc3NC3CC3)CC2)c1,-27,0,1,13,-5,27*,9,5
CC1CCN(C(=O)C(NS(=O)(=O)c2cccc3nsnc23)c2ccccc2)CC1 (stereo unspecified),-37,0,0,17,-18,7,/,/
C=CCN1CC(c2nc3ccccc3n2CCOc2ccccc2)CC1=O (stereo unspecified),-7,-1,0,27,-12,33*,2,7
COc1ccc(NS(=O)(=O)c2ccc(S(=O)(=O)N3CCOCC3)cc2)cc1,-11,4,5,16,2,10,/,/
Cc1nn(C(C)C(=O)N2CCCC2)c(=O)c2nn(-c3ccccc3)c(C)c12 (stereo unspecified),-11,/,/,12,0,-1,/,/
COc1ccccc1NC(=O)c1nc(S(=O)(=O)Cc2ccccc2)ncc1Cl,27,/,/,9,17,32*,41*,30*
CCOC(=O)N1CCN(C(=S)NC(C)(C)C)CC1,-3,1,2,1,-6,21*,-4,-7
CN1CCN(CCOC2Cc3ccccc3Sc3ccc(Cl)cc32)CC1 (stereo unspecified),-14,1,0,11,4,23*,33*,44*
COc1ccccc1NC(=O)C(C)Sc1nc2ccccc2c(=O)n1CC1CCCO1 (stereo unspecified),-27,/,/,7,-27,/,/,/
CCC(=O)N(CCC1(C(C)C)CCOC(C)(C)C1)C(C)c1cccs1 (stereo unspecified),-13,-1,-2,35,-17,25*,7,4
COc1ccc(C)cc1NC(=O)C1CCN(S(=O)(=O)c2cccc3cccnc23)CC1,-24,-1,-1,6,-10,-8,/,/
O=[N+]([O-])c1ccc(C2CCCC/C2=N/OCc2ccccc2F)c([N+](=O)[O-])c1 (stereo unspecified),-10,0,0,13,-34,5,/,/
C(=C\c1ccccc1)/CSc1nnc(-c2ccccc2)n1Cc1ccco1,4,0,-2,9,-8,32*,41*,64*
COc1cc(/C=C/C(=O)Nc2cccc(S(=O)(=O)NC3=NCCCCC3)c2)ccc1OCC#N,-11,/,/,7,-11,/,/,/
OC(COCc1ccc(Cl)cc1)CN1CCN(CC(O)COCc2ccc(Cl)cc2)CC1 (stereo unspecified),-6,1,10,8,3,26*,68*,73*
SMILES,OX1R antag-1,TRPML3 ag,TRPN1 ag,OX1R antag-2,CHO parental Ca,GPR7 antag,GPR7 antag conf,MCHR1 antagonist
COc1ccc(/C=C/c2ccc3cccc(O)c3n2)c(OC)c1OC,17,/,/,-1,21,32*,20,62*
Cc1cccc(-c2nc(=S)c3c(n2Cc2ccco2)CCCC3)c1,-20,0,-2,12,-16,28*,22,12
CCc1cccc2c(C(=S)N3CCOCC3)c[nH]c12,-1,1,1,6,-1,-1,/,/
COc1ccc(-c2cc(C(=O)Nc3ccccc3SC)no2)cc1,-12,1,0,18,-8,0,/,/
COc1cccc(NC(=O)CN2C(=O)NC3(CCCc4ccccc43)C2=O)c1 (stereo unspecified),-9,/,/,7,-12,/,/,/
O=C(CSc1nnc(COc2ccccc2)n1Cc1ccco1)Nc1ccc2c(c1)OCCO2,-5,0,-1,10,-15,29*,31*,33*
CCCN(CCC)C(=O)c1ccc2c(c1)S(=O)(=O)c1ccccc1C2=O,-21,/,/,46,-11,-12,/,/
CN(C)S(=O)(=O)c1ccc(N2CCCC2)c(C(=O)NC(c2ccccc2)c2ccccc2)c1,-19,0,-1,28,-14,25*,32*,22*
O=C(NNC(=S)NC(=O)c1ccco1)c1ccc(F)cc1,42,4,4,0,27,-10,/,/
COc1cc(C(=O)N(c2ccc(C)c(C)c2)C2C=CS(=O)(=O)C2)cc(OC)c1OC (stereo unspecified),-23,1,-1,11,-13,-17,/,/
CSc1nnc(N2C(=O)C(O)=C(C(=O)c3ccco3)C2c2ccccc2)s1 (stereo unspecified),16,/,/,7,19,-10,/,/
CCn1c(C)cc(C=C2C(=O)c3ccccc3C2=O)c1C,/,0,1,/,/,-3,/,/
CCOC(=O)c1c(NC(=O)C2COc3ccccc3O2)sc2c1CC(C)(C)NC2(C)C (stereo unspecified),-22,0,0,7,-11,23*,32*,38*
Cc1cc(Cl)ccc1OC(C)C(=O)N1CCCN(C(=O)C(C)Oc2ccc(Cl)cc2C)CC1 (stereo unspecified),14,0,0,32,-19,32*,63*,71*
